Measured values reported in the RNAGym collection of RNA variant scans (doi:10.1126/science.aae0568).
Variants at the floor of the assay were thinned out.

B1: tRNA (parent)
chain: GUUCCGUUGGCGUAAUGGUAACGCGUCUCCCUCCUAAGGAGAAGACUGCGGGUUCGAGUCCCGUACGGAACG

Variants of: B1
Assay: yeast fitness relative to wild type (ratio to wild type); higher = fitter; tRNA-Arg(CCU), competitive growth, 37 C, YPD
How it was run: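 Amplicons of the tRNA-Arg(CCU) gene were sequenced, 100-nucleotide paired-end, from the start population and from each end population of a pooled yeast competition. The competition, in six parallel replicates, lasted 24 hours in YPD at 37°C. Fitness relative to wild type was calculated from changes in genotype frequencies. Genotypes had to have ≥ 100 starting reads, and estimates < 0.5 were set to 0.5.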

Row | Variant | yeast fitness
1 | A45C G48C | 0.833
2 | A43U G56A G63A | 0.773
3 | G44A C55A A69C | ≤ 0.5
4 | G44C A65G | 1.06
5 | G44C A65C | 0.742
6 | G44C C46A A69U | 0.726
7 | A43U G67A A69U | 0.548
8 | G44C G50A | 0.861
9 | A45C A70G | 0.957
10 | A43C G50C A70U | 0.574
11 | A43U U64G G67A | ≤ 0.5
12 | G44A A45C C49G A69C | 0.698
13 | A43U G52C C62A | ≤ 0.5
14 | A45C | 0.987
15 | A43C U64C | 0.997
16 | A45C C46A C49G | 0.722
17 | A43C C60G G67A | ≤ 0.5
18 | G44C C62G G68A | ≤ 0.5
19 | G44C G68U | 0.661
20 | G44C G68C | 0.81
21 | A43G G58A C61G | ≤ 0.5
22 | A43U C49A C66U A70U | 0.529
23 | A43G G50A G51A | ≤ 0.5
24 | A43C U54A A57G | ≤ 0.5

Row | Variant | yeast fitness
25 | A45C C46G G56C | 0.563
26 | A43G A57C C60G | ≤ 0.5
27 | A43G C62G | 0.752
28 | A43G C62U | 0.877
29 | A43G C62A | 0.72
30 | A43C U53C C66U A70C | ≤ 0.5
31 | A43G A45U U47C G63A | ≤ 0.5
32 | G44C G63A | 0.83
33 | G44C A57U U64A G68C | ≤ 0.5
34 | G44A G48A | 0.96
35 | A43U A45C | 0.837
36 | A43G G50A | 0.864
37 | A45C C55U G67C | ≤ 0.5
38 | A43U G48C C60G G63A | ≤ 0.5
39 | A45C G48A C62U | 0.606
40 | A43G G52C C55A C61A | ≤ 0.5
41 | A45C C62A | 0.622
42 | A45C C62G | 0.718
43 | G44C G67A | 0.722
44 | G44C G67U | 0.855
45 | A43C C49U C55G C61U | 0.556
46 | G44A A70U | 1.03
47 | G44A A70C | 0.837
48 | G44A A70G | 0.919

Row | Variant | yeast fitness
49 | A43G A45U G67U | 0.682
50 | A43C G44C C55G C62U | 0.661
51 | A43C C46U G63C C66U | 0.581
52 | G44A C60U | 0.798
53 | G44A C60A | 0.585
54 | A43U U47C C55A A65U A70G | ≤ 0.5
55 | A43C G48C A57G | 0.817
56 | G44C A45U | 0.905
57 | G44C A45C | 0.97
58 | A43G G56C | 0.766
59 | G44C C49A | 0.625
60 | G44C C49G | 0.741
61 | G44C C49U | 0.783
62 | A43G C55A A69U | 0.633
63 | G44C C62A C66U | ≤ 0.5
64 | A43G U53C C55U C62U | ≤ 0.5
65 | G44A C66U | 0.86
66 | A43C C60G | 0.953
67 | A43C C60A | 0.591
68 | A43G G44A C46A | 0.976
69 | G44C G50C A57G A69U | ≤ 0.5
70 | A43U G48A C60A | 0.586
71 | G44A G63A G67C | ≤ 0.5
72 | A43U C55G | 0.537

Row | Variant | yeast fitness
73 | A43U C46U | 0.952
74 | G44C G52C C66G | ≤ 0.5
75 | G44A A45C U53A C55A U59C C62U | ≤ 0.5
76 | A43G A57C G58A A65U | ≤ 0.5
77 | A43U C46A G63A | 0.689
78 | A43U A65C A69C | ≤ 0.5
79 | A43C G52C | 0.74
80 | A45C C46U U64C | 0.79
81 | A43G C46U A70G | 1.04
82 | G44C G52A C62G A69G | ≤ 0.5
83 | A43G C66A | 0.791
84 | G44C G56A | 0.795
85 | A43U C49U C62U | 0.79
86 | A43U G50A | 0.796
87 | A43U G50C | 0.812
88 | A43G G50C U59C | ≤ 0.5
89 | A45C C60U | 0.752
90 | G44A A45C G51A | ≤ 0.5
91 | A45C C49A U54C | ≤ 0.5
92 | A43G A57U | 0.623
93 | A43U G48A G56C A57U | 0.693
94 | A43U C61A A65U | ≤ 0.5
95 | A43U U54A A70G | ≤ 0.5
96 | A45C G50A A65C | 0.634

Row | Variant | yeast fitness
97 | A43G U47G C55G | 0.636
98 | A43U A65U | 0.883
99 | A43U A65C | 0.952
100 | A45C C66U | 0.786
101 | A45C C66A | 0.665
102 | A43G A69U | 1.04
103 | A43G U53A U54C | ≤ 0.5
104 | A43G G52C U53C G63C | 0.604
105 | G44A C61U | 1.04
106 | A43C G51C | 0.587
107 | A43C G51A | 0.809
108 | A43G G44A C46A G67A | 0.59
109 | G44U C49G | 0.654
110 | A43U C49G G63A A69C | ≤ 0.5
111 | A45C C49U C55U | 0.596
112 | G44C C46G C55U G63A | ≤ 0.5
113 | A43G G48A | 0.933
114 | A43G C46G U53C G56C | ≤ 0.5
115 | A43C C62A | 0.874
116 | A45C G50A | 0.969
117 | A43C G48A | 1.06
118 | G44C U53C | 0.797
119 | G44A A57C | 0.654
120 | G44C C61G | 0.586

Row | Variant | yeast fitness
121 | G44C C61U | 0.718
122 | A43G C61G C62U | ≤ 0.5
123 | A43G C60U A65G | 0.535
124 | G44C A45G G56A | 1.01
125 | A43G C66U G68A | 0.585
126 | G44C C55G A69U | 0.746
127 | A43G A65U | 0.899
128 | A43G A65G | 1.08
129 | A43U C60A | 0.59
130 | G44C C61A C62U C66U | ≤ 0.5
131 | A45C G51C A57G | ≤ 0.5
132 | A43G G58A | 0.969
133 | A43U C66U | 0.829
134 | A43G U53A | 0.657
135 | G44A C49U | 1.04
136 | G44A C49A | 0.635
137 | A43U G48C | 0.922
138 | A43U G50C C60A | ≤ 0.5
139 | G44C C49U U59G | ≤ 0.5
140 | G44C G51A G58C U59A | ≤ 0.5
141 | G44A C60U G67C | 0.545
142 | A43U G63C | 0.589
143 | G44A C46U A70C | 0.809
144 | A43U C49G | 0.727

Row | Variant | yeast fitness
145 | G44A U54A | 0.61
146 | A43C C49A C66A | ≤ 0.5
147 | G44A G56A | 1.05
148 | A43U C62A | 0.702
149 | A43C U53A U54C | 0.583
150 | G44C U54C | 0.977
151 | G44C U54A | 0.667
152 | A43U C55U C66U | 0.619
153 | G44A G50C | 0.623
154 | G44A G50A | 0.891
155 | G44A C49U A69C | 0.752
156 | A43G C61A | 0.616
157 | A43G G68C | 0.712
158 | A43U C46U A69U | 0.807
159 | A43G C55U C61A | ≤ 0.5
160 | G44A C46G G50C U53A | ≤ 0.5
161 | G44C C66A | 0.688
162 | A45C C62G A65C | 0.554
163 | A45C C55U G68C | 0.626
164 | A43U A70G | 0.937
165 | A43U A70C | 0.898
166 | A43G U59A | 0.797
167 | G44C C62U A69C | 0.696
